From PubChem
Shown are actives, neighbours in structure and some others; about 2% of the full set was active somewhere.
Scp1 inh – Scp-1 (human) phosphatase inhibition; inhibition, % at 20 µM; Recombinant Scp1, phosphopeptide, malachite green phosphate absorbance; hit rate 0.88% among 340,000;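 active means inhibition above about 50% at 20 µM, limit read from the data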;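 further: plate controls were DMSO wells with enzyme for no effect and wells lacking enzyme for full effect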
Target sequence (Q9GZU7 76-261 limits assumed): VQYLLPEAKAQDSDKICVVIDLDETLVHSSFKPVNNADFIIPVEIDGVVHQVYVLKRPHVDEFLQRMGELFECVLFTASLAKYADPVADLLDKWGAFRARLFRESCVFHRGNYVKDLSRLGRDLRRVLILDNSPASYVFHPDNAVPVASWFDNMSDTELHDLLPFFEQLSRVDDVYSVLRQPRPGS
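Assay system: SCP-1 catalytic fragment, aa 76-261 | Buffer or medium: Tris acetate buffer pH 5.5 with MgCl2 and Tween-20 | Compound: One concentration, 20 µM, with 1.0% DMSO | Also added: Phospho 17-mer peptide substrate | Signal: Absorbance at 630 nm | Incubation: 45 min enzyme reaction at room temperature | Measure: % inhibition of SCP-1 phosphate liberation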
DNMT1 inh – blocks human DNA methyltransferase DNMT1; DNMT1 molecular beacon, Hinp1I cleavage, fluorescence; hit rate 0.83% among 360,000; inhibition (reported as % activation of signal), % at 10 µM; P26358; in the data active means inhibition above about 50%
LMPTP inh – LMPTP (human) inhibition. hit rate 0.22% among 360,000. recombinant LMPTP-A, OMFP fluorogenic substrate, fluorescence intensity. P24666. inhibition, % at 20 µM;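 active means compounds that cut the enzyme signal by at least half of the control window in the single-dose screen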;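 further: plate controls were DMSO wells with enzyme plus substrate for no effect and substrate without enzyme for full effect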
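Test system: LMPTP-A phosphatase enzyme. Amount: LMPTP-A at 0.625 nM final in the reaction. Reagent: OMFP substrate, 400 µM final. Times: 50 min at room temperature. Signal: endpoint fluorescence intensity from OMFP dephosphorylation. Read-out basis: % inhibition. Benchmarks: no-enzyme and uninhibited controls.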
STEP block – STEP (human) phosphatase inhibition | P54829 | recombinant STEP, OMFP fluorogenic substrate, fluorescence | hit rate 0.25% among 360,000 | inhibition, % at 20 µM;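 active means inhibition at 20 µM, scaled per plate between control wells, above about 37%, limit read from the data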;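 further: 0% = DMSO with enzyme and substrate and 100% = substrate only without enzyme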
Target sequence (P54829 whole entry, looked up): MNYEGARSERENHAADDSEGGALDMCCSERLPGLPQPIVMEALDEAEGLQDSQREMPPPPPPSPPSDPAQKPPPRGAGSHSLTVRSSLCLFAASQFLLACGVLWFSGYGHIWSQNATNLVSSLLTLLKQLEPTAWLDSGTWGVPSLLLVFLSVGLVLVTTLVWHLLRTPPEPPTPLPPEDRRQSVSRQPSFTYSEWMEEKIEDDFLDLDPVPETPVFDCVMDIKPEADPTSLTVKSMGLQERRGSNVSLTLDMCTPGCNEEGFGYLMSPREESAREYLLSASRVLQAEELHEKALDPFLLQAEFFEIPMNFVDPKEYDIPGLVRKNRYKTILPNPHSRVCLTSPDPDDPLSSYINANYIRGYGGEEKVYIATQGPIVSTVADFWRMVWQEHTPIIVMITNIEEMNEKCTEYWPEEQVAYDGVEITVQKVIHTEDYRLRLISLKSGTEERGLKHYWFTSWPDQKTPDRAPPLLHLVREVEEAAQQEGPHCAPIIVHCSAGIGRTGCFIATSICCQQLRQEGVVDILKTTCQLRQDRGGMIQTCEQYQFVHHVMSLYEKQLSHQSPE
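Material: STEP (striatal-enriched tyrosine phosphatase) enzyme, cell-free | Medium: 50 mM Bis-Tris pH 6.0 with 2.5 mM DTT and 0.005% Tween 20 | Read-out: Percent inhibition scaled to no-enzyme and uninhibited-enzyme controls, plate-pattern corrected | Signal: Fluorescence read at 480 nm ex / 540 nm em | Times: 20 min reaction, room temperature, in the dark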
Rpn11 inh – blocks the human proteasome subunit Rpn11. O00487. human 26S proteasome, Ub4-pepOG fluorescence polarization; 20S core pre-blocked with epoxomicin. inhibition, % at 20 µM. hit rate 0.59% among 360,000;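 active means inhibition at 20 µM, scaled to each plate's controls, above about 33%, limit read from the data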
Rpn11 confirm – Rpn11 inhibition confirmation, single concentration; AID 602318; purified human 26S proteasome, Ub4-pepOG fluorescence polarization; proteasome pretreated with epoxomicin; inhibition, % at 20 µM; shares compounds with Rpn11 inh; hit rate 29% among 1,900
MMP-2 inh – blocks human MMP-2, flagging nonselective RPN11 hits; shares compounds with Rpn11 inh; recombinant MMP-2, FRET peptide cleavage fluorescence; inhibition, % at 20 µM; hit rate 4% among 1,900; AID 602330;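 further: human MMP-2 activated beforehand with APMA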
Thrombin inh – thrombin (bovine) inhibition counter-screen. hit rate 13% among 1,900. bovine thrombin cleavage of Ub4-pepOG, fluorescence polarization. inhibition, % at 20 µM. shares compounds with Rpn11 inh;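 active means mean inhibition at least 40% at 20 µM, or signal 3 deviations below plate average, so some actives read negative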;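 further: plate controls were thrombin with DMSO for no effect and buffer wells lacking thrombin for full effect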
Active calls of the source: *. Unless noted, no stated cut-off is given here; in the data, active means inhibition above about 40%; inactive means the rest.

How did Cc1cc(C)cc(NC(=O)CN2C(=O)COc3ccc(S(=O)(=O)N4CCCC4)cc32)c1 do in these assays?
Scp1 inh: -4.5; DNMT1 inh: -0.9; LMPTP inh: -1.3; STEP block: -0.2; Rpn11 inh: -6.1

What do the screens show for `COc1cc(/C=C2\SC(=S)N(C(Cc3ccccc3)C(=O)O)C2=O)ccc1O` (stereo unspecified)?
Scp1 inh: -4.3; DNMT1 inh: -4.0; LMPTP inh: 0.2; STEP block: 0.0; Rpn11 inh: 103.3*; Rpn11 confirm: 62.4*; MMP-2 inh: -16.7; Thrombin inh: 79.2*

How did Cc1ccc(O)c(C(=O)c2cc(C#N)c(=O)n(Cc3ccccc3)c2)c1 do in these assays?
Scp1 inh: -2.7; DNMT1 inh: -4.9; LMPTP inh: -0.8; STEP block: 23.3; Rpn11 inh: 39.8*; Rpn11 confirm: 13.1; MMP-2 inh: -3.3; Thrombin inh: 16.7

What do the screens show for `Cc1ccc(C)c(N2N=C(C(=O)NCCN3C(=O)S/C(=C\c4cccnc4)C3=O)CCC2=O)c1`?
Scp1 inh: 5.5; DNMT1 inh: 8.5; LMPTP inh: 0.0; STEP block: 0.7; Rpn11 inh: -2.6

What do the screens show for `C=CC(=C)CC(NC)c1ccccc1` (stereo unspecified)?
Scp1 inh: -2.7; DNMT1 inh: -53.8; LMPTP inh: 1.4; STEP block: -1.1; Rpn11 inh: 50.1*; Rpn11 confirm: 36.5; MMP-2 inh: -9.0; Thrombin inh: -14.1

How did COc1ccc(-n2nc3c(N4CCC(C(=O)N5CCCCCC5)CC4)nnc(C)c3c2C)cc1 do in these assays?
Scp1 inh: 8.6; DNMT1 inh: 0.5; LMPTP inh: 1.3; STEP block: -0.8; Rpn11 inh: 54.9*; Rpn11 confirm: -1.8; MMP-2 inh: -15.8; Thrombin inh: -7.7

What do the screens show for `Cc1ccc(SCCSc2nc(C)cc(=O)[nH]2)cc1`?
Scp1 inh: -2.2; DNMT1 inh: -1.0; LMPTP inh: -1.2; STEP block: 0.1; Rpn11 inh: 3.2

Results for COC(=O)c1ccc(N2NC(=O)/C(=C/c3cc(OC)c(O)c(OC)c3)C2=O)cc1 ?
Scp1 inh: 33.2; DNMT1 inh: 4.7; LMPTP inh: 35.6; STEP block: 24.4; Rpn11 inh: 53.9*; Rpn11 confirm: 62.4*; MMP-2 inh: -23.2; Thrombin inh: 4.7

How did Nc1[nH]nc2nc3ccccc3cc12 do in these assays?
Scp1 inh: -17.2; DNMT1 inh: 0.6; LMPTP inh: -1.3; STEP block: -6.9; Rpn11 inh: 0.4

What do the screens show for `COC(=O)c1ccc(/C=N/OCC(=O)NCCc2ccc(OC)c(OC)c2)cc1`?
Scp1 inh: -1.4; DNMT1 inh: -5.7; LMPTP inh: 0.6; STEP block: -0.8; Rpn11 inh: 33.3*; Rpn11 confirm: 2.2; MMP-2 inh: -5.9; Thrombin inh: -13.4

Results for O=C(NCCO)c1ccc(-c2ccc3nncn3c2)cc1 ?
DNMT1 inh: 5.9; LMPTP inh: -1.2; STEP block: -2.9; Rpn11 inh: 1.1

What do the screens show for `CCN1/C(=C\c2ccc3cc(C)ccc3[n+]2CC)Sc2cc(C)c(C)cc21`?
Scp1 inh: 12.8; DNMT1 inh: -7.6; LMPTP inh: 44.3; STEP block: 0.8; Rpn11 inh: 91.8*; Rpn11 confirm: 88.7*; MMP-2 inh: -140.5; Thrombin inh: 144.8*

What do the screens show for `CN1/C(=C\C(=O)COC(=O)Cn2nnc(-c3ccccc3)n2)C(C)(C)c2ccccc21`?
Scp1 inh: -7.2; DNMT1 inh: -8.3; LMPTP inh: 5.9; STEP block: -1.0; Rpn11 inh: 40.3*; Rpn11 confirm: 44.8*; MMP-2 inh: 2.0; Thrombin inh: 6.4

How did COc1cc(SC#N)ccc1N=Cc1c(C)[nH]n(-c2ccc(C)c(C)c2)c1=O do in these assays?
Scp1 inh: -2.1; DNMT1 inh: -14.2; LMPTP inh: -0.3; STEP block: 2.1; Rpn11 inh: 44.0*; Rpn11 confirm: -9.7; MMP-2 inh: -6.6; Thrombin inh: -10.4

How did COc1cccc(C2c3c(C)nn(-c4ccc([N+](=O)[O-])cc4)c3N=C3C(=O)Nc4ccccc4N32)c1 (stereo unspecified) do in these assays?
Scp1 inh: -6.2; DNMT1 inh: -12.5; LMPTP inh: 4.0; STEP block: 0.7; Rpn11 inh: 46.3*; Rpn11 confirm: 4.7; MMP-2 inh: 2.5; Thrombin inh: 12.8

How did Cc1noc(C)c1NC(=O)Nc1ccc2c(c1)C(=O)N([C@H](C)CO)C[C@H](C)[C@@H](CN(C)C(=O)NC1CCCCC1)O2 do in these assays?
Scp1 inh: 5.2; DNMT1 inh: 0.6; LMPTP inh: -1.3; STEP block: 0.8; Rpn11 inh: 1.8

Results for CCN(CC)CCCNc1nc(-c2ccccc2)nc2ccccc12 ?
Scp1 inh: -9.4; DNMT1 inh: 2.1; LMPTP inh: 49.6; STEP block: 2.3; Rpn11 inh: -1.9

Results for O=C(NC12CC3CC(CC(C3)C1)C2)N1CCC(O)CC1 ?
Scp1 inh: 1.7; DNMT1 inh: 2.2; LMPTP inh: -0.5; STEP block: -1.3; Rpn11 inh: 111.1*; Rpn11 confirm: -18.0; MMP-2 inh: -55.2; Thrombin inh: -13.5

What do the screens show for `COCCCn1c(=O)/c(=C\c2ccccc2OC(F)F)s/c1=C(/C#N)C(N)=O`?
Scp1 inh: 1.4; DNMT1 inh: 2.1; LMPTP inh: -0.3; STEP block: -0.2; Rpn11 inh: 49.3*; Rpn11 confirm: 13.0; MMP-2 inh: -10.7; Thrombin inh: 3.5

What do the screens show for `O=C(N/N=C/c1cc(Br)cc(Cl)c1O)c1ccc2c(c1)OCO2`?
Scp1 inh: 90.8*; DNMT1 inh: 1.5; LMPTP inh: 74.4*; STEP block: 99.1*; Rpn11 inh: active; Rpn11 confirm: 198.2*; MMP-2 inh: 24.8; Thrombin inh: 13.4

How did CCCN1CCN(C(=O)c2oc3c(Cl)cccc3c2C)CC1 do in these assays?
Scp1 inh: -3.1; DNMT1 inh: -1.1; LMPTP inh: -0.4; STEP block: 1.7; Rpn11 inh: 0.4

What do the screens show for `CCNc1ccc(P(=O)(c2ccccc2)c2ccccc2)cc1`?
Scp1 inh: -3.2; DNMT1 inh: -4.5; LMPTP inh: 0.2; STEP block: 0.2; Rpn11 inh: -1.7

What do the screens show for `CNC(=O)NC(=O)C(C)OC(=O)c1c2c(nc3ccccc13)/C(=C/c1cccs1)CC2` (stereo unspecified)?
Scp1 inh: 6.1; DNMT1 inh: -25.6; LMPTP inh: 3.0; STEP block: 1.5
